ChEMBL document CHEMBL4402612, “Heterodimeric Analogues of the Potent Y1R Antagonist 1229U91, Lacking One of the Pharmacophoric C-Terminal Structures, Retain Potent Y1R Affinity and Show Improved Selectivity over Y4R” (J Med Chem, 2020)
Positions of bridges follow the written chain, without caps; N, C: chain ends. Non-standard residues stand in square brackets, D forms with d. Residues, ends and D or L forms follow the SMILES beside them. Chains are numbered I, II in the order given. Orn = NCCC[C@H](N)C(=O)O; Dab = NCC[C@H](N)C(=O)O; Dap = NC[C@H](N)C(=O)O

Assays:
Homo sapiens = organism: Homo sapiens; assay: Selectivity index, ratio of Ki of GFP-tagged Y4R in human HEK293T cells to Ki GFP-tagged Y1R in human HEK293T cells; format: cell-based
How it was run: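 Ratio of mean Ki values, Y4/Y1, from whole-cell competition binding in tetracycline-induced 293TR Y1-GFP or Y4-GFP cells. Tracer was 100 nM (sCy5)-[Lys²Arg⁴]-BVD15, added after 5 min competitor preincubation, then 30 min at 37 °C, with imaging read-out.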

[1] = target: T1, Neuropeptide Y receptor type 1 (Homo sapiens, UniProt P25929); assay: Displacement of (sCy5)-[Lys2 Arg4]-BVD15 from GFP-tagged Y1R in human HEK293T cells assessed as inhibitory constant incubated for 5 mins followed by (sCy5)-[Lys2 Arg4]-BVD15 addition and measured after 30 mins by fluorescence based assay; format: cell-based
T1 sequence (P25929 whole entry): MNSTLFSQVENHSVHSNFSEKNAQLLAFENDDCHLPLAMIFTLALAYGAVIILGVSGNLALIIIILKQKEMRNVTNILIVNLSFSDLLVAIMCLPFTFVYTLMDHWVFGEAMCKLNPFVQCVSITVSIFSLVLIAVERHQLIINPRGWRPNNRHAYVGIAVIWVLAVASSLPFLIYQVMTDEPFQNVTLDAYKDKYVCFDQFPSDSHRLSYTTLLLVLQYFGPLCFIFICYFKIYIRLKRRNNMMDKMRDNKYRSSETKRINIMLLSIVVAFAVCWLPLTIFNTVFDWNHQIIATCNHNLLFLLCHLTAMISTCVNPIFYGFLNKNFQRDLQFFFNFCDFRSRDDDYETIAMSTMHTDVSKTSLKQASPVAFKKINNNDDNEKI

[2] = target: T2, Neuropeptide Y receptor type 4 (Homo sapiens, UniProt P50391); assay: Agonist activity at Y4R in human HEK293T cells assessed as increase in beta-arrestin recruitment incubated for 60 mins by Hoechst 33342 dye based fluorescence analysis relative to pancreatic polypeptide
T2 sequence (P50391 whole entry): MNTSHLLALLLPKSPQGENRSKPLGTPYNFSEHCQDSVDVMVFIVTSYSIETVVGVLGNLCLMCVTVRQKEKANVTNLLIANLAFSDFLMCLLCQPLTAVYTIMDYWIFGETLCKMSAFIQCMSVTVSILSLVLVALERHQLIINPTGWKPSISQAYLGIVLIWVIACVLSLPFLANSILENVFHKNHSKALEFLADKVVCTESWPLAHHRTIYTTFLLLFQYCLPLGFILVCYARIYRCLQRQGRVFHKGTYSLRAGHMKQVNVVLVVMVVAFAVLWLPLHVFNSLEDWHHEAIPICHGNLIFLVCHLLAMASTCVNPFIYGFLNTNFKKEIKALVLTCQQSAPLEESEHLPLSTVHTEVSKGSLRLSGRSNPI

[3] = target: T2, Neuropeptide Y receptor type 4; assay: Agonist activity at Y4R in human HEK293T cells assessed as increase in beta-arrestin recruitment incubated for 60 mins by Hoechst 33342 dye based fluorescence analysis
[4] = target: T2, Neuropeptide Y receptor type 4; assay: Displacement of (sCy5)-[Lys2 Arg4]-BVD15 from GFP-tagged Y4R in human HEK293T cells assessed as inhibitory constant incubated for 5 mins followed by (sCy5)-[Lys2 Arg4]-BVD15 addition and measured after 30 mins by fluorescence based assay; format: cell-based
How it was run: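 Competitors (10^-10–10^-6 M) added in HBSS/0.1% BSA with H33342 for 5 min, then 100 nM final (sCy5)-[Lys²Arg⁴]-BVD15 for 30 min at 37 °C. Washed and imaged confocally; granule counts per cell. Non-specific binding with 100 nM PP.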

Structure (SMILES) | Ratio Ki (Homo sapiens) | Ki [1] [nM] | Rmax [2] [%] | EC50 [3] [nM] | Ki [4] [nM]
CC[C@H](C)[C@H](N)C(=O)N[C@H]1CCC(=O)NCCCC[C@@H](C(=O)N[C@@H](Cc2ccc(O)cc2)C(=O)N[C@@H](CCCNC(=N)N)C(=O)N[C@@H](CC(C)C)C(=O)N[C@@H](CCCNC(=N)N)C(=O)N[C@@H](Cc2ccc(O)cc2)C(N)=O)NC(=O)[C@@H]2CCCN2C(=O)[C@@H](NC(=O)[C@@H](N)[C@@H](C)CC)CCC(=O)NCCCC[C@@H](C(=O)N[C@@H](Cc2ccc(O)cc2)C(=O)N[C@@H](CCCNC(=N)N)C(=O)N[C@@H](CC(C)C)C(=O)N[C@@H](CCCNC(=N)N)C(=O)N[C@@H](Cc2ccc(O)cc2)C(N)=O)NC(=O)[C@@H]2CCCN2C1=O (I: H-IEPKYRLRY-NH2 / II: H-IEPKYRLRY-NH2; amide I:2-II:4, I:4-II:2) | 6.3 | 25.1 | 56.4 | 23.4 | 158
CC[C@H](C)[C@H](N)C(=O)N[C@H]1CCC(=O)NCC[C@@H](C(=O)N[C@@H](Cc2ccc(O)cc2)C(=O)N[C@@H](CCCNC(=N)N)C(=O)N[C@@H](CC(C)C)C(=O)N[C@@H](CCCNC(=N)N)C(=O)N[C@@H](Cc2ccc(O)cc2)C(N)=O)NC(=O)[C@@H]2CCCN2C(=O)[C@@H](NC(=O)[C@@H](N)[C@@H](C)CC)CCC(=O)NCC[C@@H](C(=O)N[C@@H](Cc2ccc(O)cc2)C(=O)N[C@@H](CCCNC(=N)N)C(=O)N[C@@H](CC(C)C)C(=O)N[C@@H](CCCNC(=N)N)C(=O)N[C@@H](Cc2ccc(O)cc2)C(N)=O)NC(=O)[C@@H]2CCCN2C1=O (I: H-IEP[Dab]YRLRY-NH2 / II: H-IEP[Dab]YRLRY-NH2; amide I:2-II:4, I:4-II:2) | 19 | 8.13 | 43.8 | 30.2 | 155
CC[C@H](C)[C@H](N)C(=O)N[C@H]1CCC(=O)NC[C@@H](C(=O)N[C@@H](Cc2ccc(O)cc2)C(=O)N[C@@H](CCCNC(=N)N)C(=O)N[C@@H](CC(C)C)C(=O)N[C@@H](CCCNC(=N)N)C(=O)N[C@@H](Cc2ccc(O)cc2)C(N)=O)NC(=O)[C@@H]2CCCN2C(=O)[C@@H](NC(=O)[C@@H](N)[C@@H](C)CC)CCC(=O)NC[C@@H](C(=O)N[C@@H](C)C(=O)N[C@@H](CCCNC(=N)N)C(=O)N[C@@H](CC(C)C)C(=O)N[C@@H](CCCNC(=N)N)C(=O)N[C@@H](Cc2ccc(O)cc2)C(N)=O)NC(=O)[C@@H]2CCCN2C1=O (I: H-IEP[Dap]ARLRY-NH2 / II: H-IEP[Dap]YRLRY-NH2; amide I:2-II:4, I:4-II:2) | 269 | 2.34 | 52.3 | 37.2 | 631
CC[C@H](C)[C@H](N)C(=O)N[C@H]1CCC(=O)NC[C@@H](C(=O)N[C@@H](Cc2ccc(O)cc2)C(=O)N[C@@H](CCCNC(=N)N)C(=O)N[C@@H](CC(C)C)C(=O)N[C@@H](C)C(=O)N[C@@H](Cc2ccc(O)cc2)C(N)=O)NC(=O)[C@@H]2CCCN2C(=O)[C@@H](NC(=O)[C@@H](N)[C@@H](C)CC)CCC(=O)NC[C@@H](C(=O)N[C@@H](Cc2ccc(O)cc2)C(=O)N[C@@H](C)C(=O)N[C@@H](CC(C)C)C(=O)N[C@@H](CCCNC(=N)N)C(=O)N[C@@H](Cc2ccc(O)cc2)C(N)=O)NC(=O)[C@@H]2CCCN2C1=O (I: H-IEP[Dap]YALRY-NH2 / II: H-IEP[Dap]YRLAY-NH2; amide I:2-II:4, I:4-II:2) | 32 | 31.6 | -9.5 | – | 912
CC[C@H](C)[C@H](N)C(=O)N[C@H]1CCC(=O)NC[C@@H](C(=O)N[C@@H](Cc2ccc(O)cc2)C(=O)N[C@@H](CCCNC(=N)N)C(=O)N[C@@H](CC(C)C)C(=O)N[C@@H](CCCNC(=N)N)C(=O)N[C@@H](Cc2ccc(O)cc2)C(N)=O)NC(=O)[C@@H]2CCCN2C(=O)[C@@H](NC(=O)[C@@H](N)[C@@H](C)CC)CCC(=O)NC[C@@H](C(=O)N[C@@H](Cc2ccc(O)cc2)C(=O)N[C@@H](CCCNC(=N)N)C(=O)N[C@@H](C)C(=O)N[C@@H](CCCNC(=N)N)C(=O)N[C@@H](Cc2ccc(O)cc2)C(N)=O)NC(=O)[C@@H]2CCCN2C1=O (I: H-IEP[Dap]YRARY-NH2 / II: H-IEP[Dap]YRLRY-NH2; amide I:2-II:4, I:4-II:2) | 427 | 0.275 | 48.2 | 12.9 | 129
CC[C@H](C)[C@H](N)C(=O)N[C@H]1CCC(=O)NC[C@@H](C(=O)N[C@@H](Cc2ccc(O)cc2)C(=O)N[C@@H](CCCNC(=N)N)C(=O)N[C@@H](CC(C)C)C(=O)N[C@@H](CCCNC(=N)N)C(=O)N[C@@H](Cc2ccc(O)cc2)C(N)=O)NC(=O)[C@@H]2CCCN2C(=O)[C@@H](NC(=O)[C@@H](N)[C@@H](C)CC)CCC(=O)NC[C@@H](C(=O)N[C@@H](Cc2ccc(O)cc2)C(=O)N[C@@H](CCCNC(=N)N)C(=O)N[C@@H](CC(C)C)C(=O)N[C@@H](C)C(=O)N[C@@H](Cc2ccc(O)cc2)C(N)=O)NC(=O)[C@@H]2CCCN2C1=O (I: H-IEP[Dap]YRLAY-NH2 / II: H-IEP[Dap]YRLRY-NH2; amide I:2-II:4, I:4-II:2) | 427 | 0.363 | 50.2 | 5.13 | 170
CC[C@H](C)[C@H](N)C(=O)N[C@H]1CCC(=O)NC[C@@H](C(=O)N[C@@H](Cc2ccc(O)cc2)C(=O)N[C@@H](CCCNC(=N)N)C(=O)N[C@@H](CC(C)C)C(=O)N[C@@H](CCCNC(=N)N)C(=O)N[C@@H](Cc2ccc(O)cc2)C(N)=O)NC(=O)[C@@H]2CCCN2C(=O)[C@@H](NC(=O)[C@@H](N)[C@@H](C)CC)CCC(=O)NC[C@@H](C(=O)N[C@@H](Cc2ccc(O)cc2)C(=O)N[C@@H](CCCNC(=N)N)C(=O)N[C@@H](CC(C)C)C(=O)N[C@@H](CCCNC(=N)N)C(=O)N[C@@H](C)C(N)=O)NC(=O)[C@@H]2CCCN2C1=O (I: H-IEP[Dap]YRLRA-NH2 / II: H-IEP[Dap]YRLRY-NH2; amide I:2-II:4, I:4-II:2) | 676 | 0.257 | 55.2 | 6.76 | 174
CC[C@H](C)[C@H](N)C(=O)N[C@H]1CCC(=O)NC[C@@H](C(=O)N[C@@H](Cc2ccc(O)cc2)C(=O)N[C@@H](CCCN=C(N)N)C(=O)N[C@@H](CC(C)C)C(=O)N[C@@H](CCCN=C(N)N)C(=O)N[C@@H](Cc2ccc(O)cc2)C(N)=O)NC(=O)[C@@H]2CCCN2C(=O)[C@@H](NC(=O)[C@@H](N)[C@@H](C)CC)CCC(=O)NC[C@@H](C(=O)N[C@@H](Cc2ccc(O)cc2)C(=O)N[C@@H](CCCN=C(N)N)C(=O)N[C@@H](CC(C)C)C(=O)N[C@@H](CCCN=C(N)N)C(=O)N[C@@H](Cc2ccc(O)cc2)C(N)=O)NC(=O)[C@@H]2CCCN2C1=O (I: H-IEP[Dap]YRLRY-NH2 / II: H-IEP[Dap]YRLRY-NH2; amide I:2-II:4, I:4-II:2) | 87 to 141 | 0.295 to 1.02 | 21.8 to 36.1 | 11.2 to 37.2 | 41.7 to 89.1
CC[C@H](C)[C@H](N)C(=O)N[C@H]1CCC(=O)NCCC[C@@H](C(=O)N[C@@H](Cc2ccc(O)cc2)C(=O)N[C@@H](CCCNC(=N)N)C(=O)N[C@@H](CC(C)C)C(=O)N[C@@H](CCCNC(=N)N)C(=O)N[C@@H](Cc2ccc(O)cc2)C(N)=O)NC(=O)[C@@H]2CCCN2C(=O)[C@@H](NC(=O)[C@@H](N)[C@@H](C)CC)CCC(=O)NCCC[C@@H](C(=O)N[C@@H](Cc2ccc(O)cc2)C(=O)N[C@@H](CCCNC(=N)N)C(=O)N[C@@H](CC(C)C)C(=O)N[C@@H](CCCNC(=N)N)C(=O)N[C@@H](Cc2ccc(O)cc2)C(N)=O)NC(=O)[C@@H]2CCCN2C1=O (I: H-IEP[Orn]YRLRY-NH2 / II: H-IEP[Orn]YRLRY-NH2; amide I:2-II:4, I:4-II:2) | 4.9 | 12.9 | 33 | 4.27 | 63.1
